The results in this text go back to PMC6217956 (The FEBS journal, 2016).

Holding throughout (type): binding
One experiment concerns the target T1, PTN (Homo sapiens, UniProt P21246).
T1 sequence (P21246 33-168): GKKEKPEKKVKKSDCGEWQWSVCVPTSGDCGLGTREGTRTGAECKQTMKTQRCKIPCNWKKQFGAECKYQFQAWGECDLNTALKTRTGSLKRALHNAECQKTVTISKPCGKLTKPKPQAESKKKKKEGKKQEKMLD
As to the kind of experiment: PRE control experiment with 4-hydroxy-TEMPO. The note with it: under the condition of the PRE experiments.

The target in experiment [1] is T2, C-terminal truncated PTN (residues 1 to 114) (Homo sapiens, UniProt P21246).
T2 sequence (P21246 33-146): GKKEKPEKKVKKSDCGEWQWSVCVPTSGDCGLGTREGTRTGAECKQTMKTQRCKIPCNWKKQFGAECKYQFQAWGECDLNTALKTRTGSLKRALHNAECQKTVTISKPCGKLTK
Nature of the experiment: Immobilized CSA and CSE ELISA of C-terminal truncated PTN. As to conditions: immobilized native CS, biotinylated truncated PTN (residues 1 to 114). In outline: (§1)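 Human PTN (wild type or residues 1–114) was expressed in E. coli Origami B (DE3), purified on a heparin column, and biotinylated by EDC coupling to amine-PEG-biotin (MES pH 5.5). CSA or CSE was EDC/NHS-crosslinked overnight to poly-L-lysine-coated amine plates, then blocked with 5% BSA for 1.5 h. PTN at 2.5–0.015 μg/ml, 1 h; streptavidin-HRP 1 h; TMB; HCl stop; A450. Kd by 1:1 Langmuir fit; ≥3 runs, triplicate points.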

A further experiment deals with T3, wild type PTN (Homo sapiens, UniProt P21246).
T3 sequence (P21246 33-168): T1 sequence (P21246 33-168)
As to the kind of experiment: Immobilized CSA and CSE ELISA of wild type PTN. As to conditions: immobilized native CS, biotinylated wild type PTN, Langmuir isotherm 1:1. In outline: as §1
In general terms: ELISA stands for enzyme-linked immunosorbent assay.

As to `CC1(C)CC(O)CC(C)(C)N1[O]` [4-hydroxy-TEMPO], at PTN, the “non-specific interactions between the TEMPO moiety and PTN” value was “no non-specific interactions”.

As a reminder, the Kd is a measure of binding affinity in units of concentration. Regarding Chondroitin Sulfate A [CSA], the Kd result in experiment [1] was “failed to bind”; on wild type PTN, ~17 nM.

Chondroitin Sulfate E [CSE]: the Kd entry (in experiment [1]; at wild type PTN) was “four to five” each time.
